# In the library only some 3.1% were active in any assay of this set; here they are far more common.
# PAX8 reporter – inhibitors of PAX8-driven TPO luciferase reporter, primary screen, RMG-I cells, single concentration. 360,000 tested, 1.2% active. SteadyGlo, 24 h. inhibition, % at 12.6 µM. AID 652154, 2013;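 active = mean replicate inhibition at least 60% with every replicate also reaching 60%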;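 also: luciferase light reporting Pax8 driven TPO promoter activity; plate controls were median of neutral control wells for no effect and mitoxantrone controls for full effect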
# FN deposition inh – inhibitors of fibronectin matrix deposition, primary screen, AH1F cells, Alexa488-fibronectin fluorescence, plate reader; 350,000 tested, 0.086% active; AH1F fibroblasts, overnight; inhibition, % at 12.6 µM;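 active = mean inhibition across replicates of 30% or more, regardless of how many single replicates reach that level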;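 also: positive control wells lacked labelled fibronectin entirely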
#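 Assay system: AH1F fibroblast monolayer, labelled fibronectin deposition. Amount: 10000 cells per well. Also added: labelled fibronectin 24 nM. Compound: single-point pinned compound. Incubation: cell attachment 1 h, compound and FN exposure overnight. Detection: fluorescence after three HBSS washes, excitation 485 nm, emission 525 nm. Read-out: inhibition of fibronectin deposition signal.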
# EWS-Fli inh – EWS/Fli-driven NR0B1 reporter inhibitors, primary screen, A673 cells, NR0B1 luciferase, luminescence, MLPCN library; viability-normalised; inhibition, % at 12.6 µM; 350,000 tested, 0.67% active; AID 651661, 2012;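 active = mean inhibition of at least 50% after viability correction, with every replicate also passing that limit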;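 also: firefly luciferase signal divided by Alamar Blue viability fluorescence both relative to DMSO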
# HIV Env fusion – inhibitors of HIV-1 Env-driven cell-cell fusion, primary screen, HeLa-JRFL effector, CEM21 target cells, luciferase. inhibition, % at 12.3 µM. 360,000 tested, 1.1% active;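 active = mean replicate inhibition score of at least 50 and every replicate individually at or above 50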;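 also: 0% = plate neutral controls and 100% = maraviroc near 300 nM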
# FGF22 binding – binders of human FGF22 protein, primary screen, FGF22 synaptogenesis inhibitor project, biophysical, thermal shift, single point; AID 651658, 2012; 340,000 tested, 1.5% active; Fibroblast growth factor 22 (Homo sapiens), Q9HCT0; recombinant FGF22 thermal shift, SYPRO orange fluorescence; percent of sucrose octasulfate shift, DMSO zero; activity (Tm shift, normalised), % at 9.99 µM;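 active = mean Tm shift, scaled 0 neutral to 100 positive control, at about 1.3% or above, every replicate too, limit read from the data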
# Target sequence (Q9HCT0 whole entry, looked up): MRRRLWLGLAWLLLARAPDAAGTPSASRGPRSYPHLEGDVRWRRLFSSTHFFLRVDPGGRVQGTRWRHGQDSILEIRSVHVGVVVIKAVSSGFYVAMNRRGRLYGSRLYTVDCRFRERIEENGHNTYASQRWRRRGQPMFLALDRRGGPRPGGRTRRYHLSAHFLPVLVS
# PGC1a acetyl inh – inhibitors of PGC1a acetylation signal, primary screen, cell-based, U2OS, AlphaScreen, inhibitor mode. AlphaScreen anti-acetyl-lysine; with virally co-expressed GCN5 acetyltransferase. inhibition, % at 15.6 µM. 350,000 tested, 0.17% active. AID 651687, 2012;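 active = every replicate shows inhibition of at least 40%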;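 also: 0% = neutral control wells and 100% = positive control wells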
# An asterisk follows results filed as active; u = inconclusive; x = no result shown; [ ] = dose if it differs, or a comment.
SMILES,PAX8 reporter,FN deposition inh,EWS-Fli inh,HIV Env fusion,FGF22 binding,PGC1a acetyl inh
CO[C@@H]1CN(C)C(=O)c2cc(NC(C)=O)ccc2OC[C@H](C)N(Cc2ccncc2)C[C@@H]1C,x,-6,0,x,0,10
CCN(CC)C1Oc2cc3c(cc2C(c2cc(OC)c(O)c(OC)c2)C1C)OCO3 (centres undefined),2,x,3,-8,-1,-8
Cn1c(N2CCOCC2)c(/C=N/OC(=O)c2ccc(F)cc2)c2ccccc21,x,0,x,59*,x,1
CC(NC(=O)COc1ccc(N(C)S(=O)(=O)c2ccccc2)cc1)c1ccccc1 (centres undefined),14,-8,3,24,43*,-20
CCOC(=O)Cn1nnnc1CN(Cc1cccs1)Cc1cc2cc(C)ccc2[nH]c1=O,x,4,x,31,x,x
COc1ccc(Oc2nc3c(c(=O)n(C)c(=O)n3C)n2C)cc1,-7,-2,7,u,0,19
O=[N+]([O-])c1ccc2nc(SCc3cn4cccnc4n3)[nH]c2c1,11,1,-39,1,x,-8
CC(C)NC(=O)C12CC3CC(C1)CC(C(=O)NC(C)C)(C3)C2,-11,-2,-17,-26,44*,x
C[C@H]1CN([C@@H](C)CO)C(=O)c2cc(NC(=O)C3CC3)ccc2O[C@H]1CN(C)Cc1ccncc1,-13,x,-1,3[16.7 µM],0,-7
COc1ccccc1C#Cc1ccc2c(c1)O[C@H](CN(C)Cc1cccnc1)[C@H](C)CN([C@H](C)CO)S2(=O)=O,90*,-20,27,x,0,-1
CCOc1ccc(C(=O)Nc2nnc(SCC(=O)NCC3CCCO3)s2)cc1 (centres undefined),-10,6,65*,14,0,x
O=C(Nc1cccc(F)c1)N1CCCCN2[C@@H](CO)[C@@H](c3ccc(-c4ccccc4F)cc3)[C@@H]2C1,114*,x,43,x,-1,-8
Cn1c(=O)c2[nH]c(Cc3cccc(O)c3)nc2n(C)c1=O,-14,11,-29,16,x,3
CN(C)c1ccc(-c2ccnc3c2CC(C)(C(=O)Nc2cccc(OC(F)(F)F)c2)O3)cc1 (centres undefined),1,19,9,-6,0,x
C[C@H](CO)N1C[C@H](C)[C@H](CN(C)C(=O)Nc2ccc(F)cc2)Oc2ccc(NC(=O)Nc3ccc(C(F)(F)F)cc3)cc2CC1=O,10,x,-1,18[16.7 µM],1.2*,3
O=C(Nc1nccs1)c1cc(-c2ccncc2)nc2ccccc12,17,-10,10,-8,0,-15
CS(=O)(=O)N(CC(=O)O)c1ccc(C23CC4CC(CC(C4)C2)C3)cc1,28,2,4,7,0,x
CCOc1ccc(C(=O)NCCc2ccccc2)cc1,x,x,59*,x,0,-11
COc1cc(C=C(C(C)=O)C(C)=O)ccc1O,4,0,x,-18,x,u
CC(C)NC(=O)N(C)C[C@@H]1OCCCC[C@@H](C)Oc2ccc(NC(=O)Nc3ccc4c(c3)OCO4)cc2C(=O)N([C@@H](C)CO)C[C@H]1C,-27,x,-21,-4[16.7 µM],0,2
Nc1nc(=S)c2ncn(C3OC(CO)C(O)C3O)c2[nH]1 (centres undefined),25,6,12,15,0,4
COc1ccc(/C=C2\COc3ccccc3C2=O)cc1OC,-15,12,x,-35,x,x
CCN(C(=O)Cc1c(C(=O)O)n(C)c2ccccc12)c1cc(OC)ccc1OC,1,x,-1,-3,0,-12
O=C(CN1C(=O)C2C3C=CC(C4CC34)C2C1=O)Nc1cnc2ccccc2c1 (centres undefined),-40,-14,-5,-5,44*,x
Cc1ccccc1N1CN(Cc2ccco2)CNC1=S,61*,7,-5,x,0,x
SMILES,PAX8 reporter,FN deposition inh,EWS-Fli inh,HIV Env fusion,FGF22 binding,PGC1a acetyl inh
CN(C)Cc1cn(CC[C@H]2CC[C@H](NS(=O)(=O)c3ccc(-c4ccccc4)cc3)[C@@H](CO)O2)nn1,-3,4,14,2[16.7 µM],0,-5
C[C@H]1CCCCO[C@@H](CN(C)Cc2ccc(C(F)(F)F)cc2)[C@@H](C)CN([C@@H](C)CO)C(=O)c2cc(NS(=O)(=O)c3ccc(F)cc3)ccc2O1,96*,8,17,17[16.7 µM],-1,-1
CCc1nnc(NC(=O)CSc2nc3[nH]ncc3c(=O)[nH]2)s1,10,6,2,-55,44*,x
CN1C(=O)c2cc(NC(=O)c3cccc(Cl)c3)ccc2OC[C@H]2O[C@@H](CC(=O)NC3CCCCC3)CC[C@H]21,16,-11,17,56*[16.7 µM],1.4*,-2
C[C@H]1CNC(=O)c2c(C(=O)N3CCN(C(=O)OC(C)(C)C)CC3)ncn21,10,5,0,72*,0,-7
Clc1ccc(-c2c[n+](Cc3ccc(Cl)cc3Cl)c3n2CCCCC3)cc1,22,2,8,20,x,-14
CC12CC3CC(C)(C1)CC(C(=O)NCc1ccncc1)(C3)C2,-4,-4,0,101*,0,-12
Oc1c(C(c2ccccc2)N2CCOCC2)ccc2ccccc12 (centres undefined),87*,5,0,72*,0,14
Cc1[nH]c2ccc(F)cc2c1CCN(Cc1ccco1)C(=S)NC(C)(C)C,-2,-4,8,21,43*,x
CC(C)NC(=O)Nc1ccc2c(c1)C(=O)N([C@@H](C)CO)C[C@@H](C)[C@@H](CN(C)C(=O)Nc1ccc(F)cc1)OCCCC[C@@H](C)O2,14,13,-5,80*[16.7 µM],0,17
COc1ccc(Cn2c(=O)[nH]c3cc(C(=O)N4CCN(Cc5ccccc5)CC4)ccc3c2=O)cc1,25,7,x,24*,x,-15
COc1ccc(OC)c(-c2cnc(OC(C)(C)C)nc2OC(C)(C)C)c1,11,-7,71*,-178,0,3
Cc1ccc2nc(C)cc(Nc3ccc([N+](=O)[O-])cc3)c2c1,96*,0,40,16,0,-11
C=C1C(=O)O[C@@H]2C[C@@H](C)[C@@H]3C=CC(=O)[C@@]3(C)[C@@H](OC(C)=O)[C@H]12,102*,39*,62*,129*,0,x
CCN(C(=O)CSc1nnc(-c2c[nH]c3ccccc23)o1)C1CCS(=O)(=O)C1 (centres undefined),15,-6,0,1,43*,17
C=CCn1c(COc2ccc(Cl)cc2)nnc1SCc1ccc(C#N)cc1,x,x,x,58*,x,4
